In ChEMBL document CHEMBL4177755, “Combating Drug-Resistant Fungi with Novel Imperfectly Amphipathic Palindromic Peptides” (J Med Chem, 2018):

Key:
[1] = Cytotoxicity against HEK293T cells assessed as cell viability at 2 to 64 uM after 24 hrs by MTT assay relative to control; type: cell-based, HEK-293T; settings: human, read-out: Activity
How it was run: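 MTT viability assay. RAW264.7 or HEK293T cells at (1.0−2.0) × 10^5 per well were exposed to a peptide concentration series for 24 h at 37 °C in 5% CO2. MTT was then added at 0.5 mg/mL final for 4 h; formazan was dissolved in DMSO and read at 570 nm. Results average three independent trials.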

[2] = tested on: Escherichia coli; test: Antibacterial activity against Escherichia coli ATCC 25922 after 24 hrs; type: functional; settings: ATCC 25922, 24 h
How it was run: (§1)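 Broth microdilution. Mid-log bacteria in MHB at a final (0.5−1) × 10^5 CFU/mL were mixed with equal volumes of peptide serially diluted in 0.2% BSA. Plates were incubated 24 h at 37 °C and read at A492. MIC is the lowest concentration inhibiting 95% of growth. Each test was repeated at least 3 times.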

[3] = tested on: Escherichia coli; test: Antibacterial activity against Escherichia coli 1005 after 24 hrs; type: functional; settings: Escherichia coli, 1005, 24 h; how it was run: as §1
[4] = tested on: Salmonella typhimurium; test: Antibacterial activity against Salmonella typhimurium ATCC 14028 after 24 hrs; type: functional, Salmonella enterica subsp. enterica serovar Typhimurium; settings: Salmonella enterica, ATCC 14028, 24 h; how it was run: as §1
[5] = Antibacterial activity against Salmonella pullorum ATCC 7913 after 24 hrs; type: functional, Salmonella enterica subsp. enterica serovar Pullorum; settings: Salmonella enterica, ATCC 7913, 24 h; how it was run: as §1
[6] = tested on: Staphylococcus aureus; test: Antibacterial activity against methicillin-resistant Staphylococcus aureus ATCC 4330 after 24 hrs; type: functional; settings: ATCC 4330, 24 h
How it was run: (§2)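 Modified NCCLS broth microdilution. Mid-log bacteria at (0.5−1) × 10^5 CFU/mL in MHB were mixed 1:1 with peptide serially diluted in 0.2% BSA and incubated 24 h at 37 °C. Absorbance was read at 492 nm; MIC is the lowest concentration inhibiting 95% of growth. At least 3 repeats.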

[7] = tested on: Staphylococcus aureus; test: Antibacterial activity against Staphylococcus aureus ATCC 25923 after 24 hrs; type: functional; settings: ATCC 25923, 24 h; how it was run: as §2
[8] = tested on: Salmonella typhimurium; test: Bactericidal activity against Salmonella typhimurium ATCC 14028; type: functional, Salmonella enterica subsp. enterica serovar Typhimurium; settings: Salmonella enterica, read-out: MBC99.9
How it was run: (§3)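 Wells from the 24 h, 37 °C MHB microdilution plates (bacteria at a final (0.5−1) × 10^5 CFU/mL; peptide diluted in 0.2% BSA) were plated on agar and incubated overnight. MBC is the lowest concentration killing >99.9% of cells. Each test was reproduced at least 3 times.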

[9] = Bactericidal activity against Salmonella pullorum ATCC 7913; type: functional, Salmonella enterica subsp. enterica serovar Pullorum; settings: Salmonella enterica, read-out: MBC99.9; how it was run: as §3
[10] = tested on: Staphylococcus aureus; test: Bactericidal activity against Staphylococcus aureus ATCC 29213; type: functional; settings: read-out: MBC99.9; how it was run: as §3
[11] = tested on: Staphylococcus aureus; test: Bactericidal activity against methicillin-resistant Staphylococcus aureus ATCC 4330; type: functional; settings: read-out: MBC99.9
How it was run: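 Bacteria at (0.5−1) × 10^5 CFU/mL in MHB were exposed to serially diluted peptide (0.2% BSA) for 24 h at 37 °C, then 50 μL aliquots were plated on agar overnight. MBC is the lowest concentration killing >99.9% of cells. At least 3 repeats.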

[12] = tested on: Candida albicans; test: Antifungal activity against Candida albicans SP3903 after 48 hrs by broth microdilution method; type: functional; settings: SP3903, 48 h
How it was run: (§4)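 Modified CLSI M27-A2 broth microdilution. Yeast at (0.5−1) × 10^3 CFU/mL in MOPS-buffered RPMI 1640 was mixed 1:1 with peptide serially diluted in 0.2% BSA and incubated 48 h at 28 °C. Absorbance was read at 492 nm; MIC is the lowest concentration inhibiting 95% of growth. Triplicate, three biological replicates.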

[13] = tested on: Candida albicans; test: Antifungal activity against Candida albicans SP3902 after 48 hrs by broth microdilution method; type: functional; settings: SP3902, 48 h; how it was run: as §4
[14] = tested on: Candida albicans; test: Antifungal activity against Candida albicans isolated from alveolar fluid after 48 hrs by broth microdilution method; type: functional; how it was run: as §4
[15] = tested on: Candida albicans; test: Antifungal activity against fluconazole-resistant Candida albicans 56452 after 48 hrs by broth microdilution method; type: functional; settings: Candida albicans, 56452, 48 h; how it was run: as §4
[16] = tested on: Pichia kudriavzevii; test: Antifungal activity against Candida krusei cgmcc 2.1857 after 48 hrs by broth microdilution method; type: functional; settings: cgmcc 2.1857, 48 h
How it was run: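 Modified CLSI M27-A2 broth microdilution. Yeast were suspended in MOPS-buffered RPMI 1640 at a final (0.5−1) × 10^3 CFU/mL and mixed 1:1 with peptide serially diluted in 0.2% BSA. Plates were incubated 48 h at 28 °C and read at A492. MIC is the lowest concentration giving 95% inhibition. Run in triplicate with three biological replicates.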

[17] = tested on: Candida albicans; test: Fungicidal activity against Candida albicans cgmcc 2.2086 after 96 hrs; type: functional; settings: cgmcc 2.2086, 96 h, read-out: MFC99.9
How it was run: (§5)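 After the 48 h, 28 °C broth microdilution in MOPS-buffered RPMI 1640 (inoculum (0.5−1) × 10^3 CFU/mL), 50 μL from each well was plated on YM agar for a further 48 h at 28 °C. MFC is the lowest concentration killing at least 99.9% of cells. Triplicate, three biological replicates.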

[18] = tested on: Candida albicans; test: Fungicidal activity against Candida albicans SP3903 after 96 hrs; type: functional; settings: SP3903, 96 h, read-out: MFC99.9; how it was run: as §5
[19] = tested on: Candida albicans; test: Fungicidal activity against Candida albicans isolated from alveolar fluid after 96 hrs; type: functional; settings: read-out: MFC99.9; how it was run: as §5
[20] = tested on: Candida albicans; test: Fungicidal activity against fluconazole-resistant Candida albicans 56452 after 96 hrs; type: functional; settings: Candida albicans, 56452, 96 h; read-out: MFC99.9; how it was run: as §5
[21] = tested on: Candida albicans; test: Fungicidal activity against Candida albicans 14936 after 96 hrs; type: functional; settings: Candida albicans, 14936, 96 h; read-out: MFC99.9; how it was run: as §5
[22] = tested on: Candida tropicalis; test: Fungicidal activity against Candida tropicalis cgmcc 2.1975 after 96 hrs; type: functional; settings: cgmcc 2.1975, 96 h, read-out: MFC99.9
How it was run: (§6)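 Wells from the 48 h, 28 °C RPMI 1640/MOPS microdilution plates were plated on YM agar and incubated a further 48 h at 28 °C. MFC is the lowest concentration killing at least 99.9% of cells. Run in triplicate with three biological replicates.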

[23] = tested on: Pichia kudriavzevii; test: Fungicidal activity against Candida krusei cgmcc 2.1857 after 96 hrs; type: functional; settings: cgmcc 2.1857, 96 h, read-out: MFC99.9; how it was run: as §6
[24] = tested on: Escherichia coli; test: Antibacterial activity against Escherichia coli ATCC 25922 after 18 hrs in presence of NaCl by broth dilution method; type: functional; settings: ATCC 25922, 18 h
[25] = tested on: Escherichia coli; test: Antibacterial activity against Escherichia coli ATCC 25922 after 18 hrs in presence of NH4Cl by broth dilution method; type: functional; settings: ATCC 25922, 18 h
[26] = tested on: Candida albicans; test: Antifungal activity against Candida albicans cgmcc 2.2086 in presence of NH4Cl by broth dilution method; type: functional
[27] = tested on: Candida albicans; test: Antifungal activity against Candida albicans cgmcc 2.2086 in presence of MgCl2 by broth dilution method; type: functional
[28] = tested on: Candida albicans; test: Antifungal activity against Candida albicans cgmcc 2.2086 in presence of CaCl2 by broth dilution method; type: functional
[29] = tested on: Candida albicans; test: Antifungal activity against Candida albicans cgmcc 2.2086 in presence of ZnCl2 by broth dilution method; type: functional
[30] = tested on: Candida albicans; test: Antifungal activity against Candida albicans cgmcc 2.2086 in presence of FeCl3 by broth dilution method; type: functional
[31] = tested on: Candida albicans; test: Antifungal activity against Candida albicans 58288 after 48 hrs by broth microdilution method; type: functional; settings: Candida albicans, 58288, 48 h; how it was run: as §4

Row | Substance | viability at 24 h, up to 64 µM [1] | MIC95 [2] | MIC95 [3] | MIC95 [4] | MIC95 [5] | MIC95 [6] | MIC95 [7] | MBC [8] | MBC [9] | MBC [10] | MBC [11] | MIC95 [12] | MIC95 [13] | MIC95 [14] | MIC95 [15] | MIC95 [16] | MFC [17] | MFC [18] | MFC [19] | MFC [20] | other results
1 | H-RFRFFFRFR-NH2 | 70 to 80% | 4 µM | 4 µM | 4 µM | 2 µM | 4 µM | 4 µM | 8 µM | 8 µM | 8 µM | 4 µM | 4 µM | 4 µM | 8 µM | 4 µM | 4 µM | 16 µM | 4 µM | 16 µM | 4 µM | MFC [21]: 8 µM; MFC [22]: 4 µM; MFC [23]: 4 µM; MIC [24]: 4 µM; MIC [25]: 4 µM; MIC [26]: 8 µM; MIC [27]: 16 µM; MIC [28]: 64 µM; MIC [29]: 8 µM; MIC [30]: 8 µM; MIC95 [31]: 8 µM
2 | H-RLRLLLRLR-NH2 | 70 to 80% | 4 µM | 4 µM | 4 µM | 4 µM | 4 µM | 8 µM | 8 µM | 8 µM | 8 µM | 4 µM | 8 µM | 4 µM | 8 µM | 8 µM | 8 µM | 16 µM | 8 µM | 16 µM | 8 µM | MFC [21]: 4 µM; MFC [22]: 4 µM; MFC [23]: 8 µM; MIC [24]: 4 µM; MIC [25]: 4 µM; MIC [26]: 8 µM; MIC [27]: 8 µM; MIC [28]: 64 µM; MIC [29]: 8 µM; MIC [30]: 8 µM; MIC95 [31]: 8 µM
3 | H-RFFRRFRRFFR-NH2 | 70 to 80% | 8 µM | 8 µM | 4 µM | 4 µM | 4 µM | 4 µM | 8 µM | 8 µM | 16 µM | 8 µM | 4 µM | 8 µM | 8 µM | 8 µM | 2 µM | 16 µM | 4 µM | 16 µM | 8 µM | MFC [21]: 16 µM; MFC [22]: 4 µM; MFC [23]: 4 µM; MIC [24]: 8 µM; MIC [25]: 4 µM; MIC [26]: 4 µM; MIC [27]: 8 µM; MIC [28]: 64 µM; MIC [29]: 8 µM; MIC [30]: 8 µM; MIC95 [31]: 4 µM
